Assays:
Mus musculus [1] = experiment: Antagonistic activity against apomorphine induced climbing in the mouse after po administration; format: functional
In short: (§1)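 Male CD1 mice (20–25 g), groups of 10, dosed po with compound or vehicle ([…]) at set times before apomorphine 0.88 mg/kg sc. Each mouse placed in an inverted open-ended wire cage; climbing scored 0–2 at 10 and 20 min after apomorphine.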

[2] = target: T1, 5-hydroxytryptamine receptor 1A (Rattus norvegicus, UniProt P19327); experiment: Binding affinity towards 5-hydroxytryptamine 1A receptor from rat brain using [3H]-8-OH-DPAT as radioligand
T1 sequence (P19327 whole entry): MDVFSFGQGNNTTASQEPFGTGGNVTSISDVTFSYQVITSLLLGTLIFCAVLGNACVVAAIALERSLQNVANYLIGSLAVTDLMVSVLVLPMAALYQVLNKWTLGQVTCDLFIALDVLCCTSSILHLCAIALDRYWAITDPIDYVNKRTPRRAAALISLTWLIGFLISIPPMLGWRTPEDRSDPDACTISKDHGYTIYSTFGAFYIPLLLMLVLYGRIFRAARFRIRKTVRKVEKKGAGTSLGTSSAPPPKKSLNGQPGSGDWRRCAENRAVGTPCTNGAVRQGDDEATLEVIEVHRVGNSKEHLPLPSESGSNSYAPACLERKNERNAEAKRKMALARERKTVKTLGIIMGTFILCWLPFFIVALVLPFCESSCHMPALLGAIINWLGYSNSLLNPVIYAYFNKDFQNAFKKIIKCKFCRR

[3] = target: T2, 5-hydroxytryptamine receptor 1A (Rattus norvegicus) (UniProt P19327); experiment: The compound was tested binding affinity against 5-hydroxytryptamine 1A receptor from rat brain using [3H]8-OH-DPAT as radioligand at 10e-6 M.
T2 sequence (whole entry): T1 sequence (P19327 whole entry)
In short: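 Adult male CD rat hippocampal membranes (endogenous 5-HT removed by 37 °C, 10 min incubation) in 50 mM Tris-HCl pH 7.7 plus CaCl2, ascorbate, pargyline; incubated with 2 nM [3H]8-OH-DPAT and test compound at 10⁻⁶ M, 30 min, 25 °C; 10 μM 5-HT defines nonspecific binding. Specific binding with and without compound gives percent displacement.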

[4] = target: Adrenergic receptor alpha-1 (Homo sapiens) (UniProt P35348+P25100+P35368); experiment: Compound was tested for binding affinity towards Alpha-1 adrenergic receptor in human cortex membranes; format: cell membranes; conditions: concentration not given here
In short: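 Postmortem human cortex membranes (stored −80 °C, final in 50 mM Tris-HCl pH 7.6) incubated with [3H]prazosin 0.1 nM and compound at 10⁻⁶ M or 10 concentrations, 30 min at 30 °C; phentolamine 5 μM defines nonspecific binding. Bound ligand by filtration and scintillation counting; Ki from IC50 by Cheng–Prusoff, ±SEM; percentages are displacement at 10⁻⁶ M.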

[5] = target: T3, Adrenergic receptor alpha-1 (Homo sapiens, UniProt P35348+P25100+P35368); experiment: Binding affinity towards Alpha-1 adrenergic receptor in human cortex membranes; format: cell membranes
T3 sequence (P35348 whole entry): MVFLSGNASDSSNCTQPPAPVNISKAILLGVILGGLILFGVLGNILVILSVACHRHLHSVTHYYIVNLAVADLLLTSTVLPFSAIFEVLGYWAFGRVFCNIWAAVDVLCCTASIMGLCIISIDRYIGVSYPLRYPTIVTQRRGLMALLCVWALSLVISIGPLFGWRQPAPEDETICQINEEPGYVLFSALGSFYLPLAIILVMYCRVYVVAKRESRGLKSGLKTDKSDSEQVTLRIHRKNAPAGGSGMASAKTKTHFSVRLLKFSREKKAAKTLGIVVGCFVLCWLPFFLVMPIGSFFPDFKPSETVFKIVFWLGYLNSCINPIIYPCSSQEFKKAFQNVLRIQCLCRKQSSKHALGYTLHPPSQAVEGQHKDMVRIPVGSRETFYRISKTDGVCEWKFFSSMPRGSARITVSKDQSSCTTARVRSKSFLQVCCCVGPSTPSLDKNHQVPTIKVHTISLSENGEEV
T3 sequence (P25100 whole entry): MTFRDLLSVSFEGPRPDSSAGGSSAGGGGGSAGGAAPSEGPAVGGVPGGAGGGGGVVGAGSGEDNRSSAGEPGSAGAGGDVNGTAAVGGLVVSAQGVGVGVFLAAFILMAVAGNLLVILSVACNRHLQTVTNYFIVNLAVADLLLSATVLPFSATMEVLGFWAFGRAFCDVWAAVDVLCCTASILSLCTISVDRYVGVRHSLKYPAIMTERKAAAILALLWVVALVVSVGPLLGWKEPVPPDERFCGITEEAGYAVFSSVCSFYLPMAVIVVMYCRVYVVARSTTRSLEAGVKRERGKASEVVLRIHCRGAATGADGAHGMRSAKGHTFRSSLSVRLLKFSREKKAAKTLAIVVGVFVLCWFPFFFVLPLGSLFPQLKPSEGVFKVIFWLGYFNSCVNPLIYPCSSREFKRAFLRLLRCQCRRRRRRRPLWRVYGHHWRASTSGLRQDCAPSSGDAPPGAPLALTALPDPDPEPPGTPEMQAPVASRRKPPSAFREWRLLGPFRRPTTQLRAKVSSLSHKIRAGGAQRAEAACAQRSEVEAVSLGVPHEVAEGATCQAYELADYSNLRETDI
T3 sequence (P35368 whole entry): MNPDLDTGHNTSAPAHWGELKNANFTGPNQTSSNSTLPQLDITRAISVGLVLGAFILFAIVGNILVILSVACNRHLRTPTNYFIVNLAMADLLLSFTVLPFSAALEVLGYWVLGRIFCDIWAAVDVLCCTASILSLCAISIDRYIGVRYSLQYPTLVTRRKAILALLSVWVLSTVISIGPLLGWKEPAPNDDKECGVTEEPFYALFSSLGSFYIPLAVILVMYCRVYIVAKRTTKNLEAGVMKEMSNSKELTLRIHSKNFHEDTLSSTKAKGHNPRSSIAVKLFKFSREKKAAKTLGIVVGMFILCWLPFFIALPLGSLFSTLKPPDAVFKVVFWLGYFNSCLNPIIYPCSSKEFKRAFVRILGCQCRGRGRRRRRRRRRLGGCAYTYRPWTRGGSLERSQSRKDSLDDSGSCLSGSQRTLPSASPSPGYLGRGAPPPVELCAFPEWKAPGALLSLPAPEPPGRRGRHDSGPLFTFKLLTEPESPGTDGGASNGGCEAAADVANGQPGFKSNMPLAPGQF

Mus musculus [6] = experiment: The compound was tested for antagonistic activity against apomorphine induced climbing in the mouse, percentages are for reduction in climbing after peroral administration; format: functional; conditions: po
In short: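 Groups of 10 male CD1 mice (20–25 g) dosed po with test compound or vehicle at set times before apomorphine 0.88 mg/kg sc. Mice were placed singly in inverted wire cages and climbing was scored 0–2 at 10 and 20 min after apomorphine. Percent reduction in climbing is given at the stated dose.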

Rattus norvegicus = experiment: The compound was tested in vivo for induction of catalepsy in rat after ip administration; format: functional
In short: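 Male rats (130–190 g), groups of five, injected ip with compound solution (1 mL/kg). Catalepsy assessed at three times by placing each paw on a 45 mm rubber bung; a paw held 15 s scores 1 (group maximum 20 = 100%). ED50 from percent catalepsy at the final reading, by adapted Litchfield–Wilcoxon.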

Mus musculus [7] = experiment: The compound was tested for antagonistic activity against apomorphine induced climbing in the mouse after po administration; format: functional; in short: as §1
Mus musculus [8] = experiment: Percent reduction in apomorphine induced climbing in mouse at 50 mg/Kg of compound given perorally; format: functional
In short: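 Male CD1 mice (20–25 g), groups of 10, given compound po (vehicle 0.1 mL/kg) at 50 mg/kg before apomorphine 0.88 mg/kg sc. Climbing in inverted open-ended wire cages scored 0–2 at 10 and 20 min after apomorphine; percent reduction in climbing at that dose reported.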

SMILES	ED50 (Mus musculus [1]) [mg/kg]	Ki [2] [nM]	Ki [5] [nM]	ED50 (Rattus norvegicus) [mg/kg]	other results
c1cnc(NCCCNCC2COc3ccccc3O2)nc1 (centres undefined)	6	3.1			
c1ccc(N2CCC(CNCC3COc4ccccc4O3)CC2)nc1 (stereo in doubt; 13) [listing 1 of 2 here]					inhibition [3]: 82%; inhibition [4]: 84%
c1cnc(NCC2CCN(CC3COc4ccccc4O3)CC2)nc1 (stereo in doubt; 8)		21	23		
Cc1nc2n(c(=O)c1CCN1CCC(c3noc4cc(F)ccc34)CC1)CCCC2 [RISPERIDONE]				1.75	ED50 (Mus musculus [6]): 0.3 mg/kg
O=C(CCCN1CCC(O)(c2ccc(Cl)cc2)CC1)c1ccc(F)cc1 [HALOPERIDOL]				0.44	ED50 (Mus musculus [6]): 0.16 mg/kg
Clc1ccccc1N1CCC(CNCC2COc3ccccc3O2)CC1 (centres undefined)		17	94		
CC1(CNCC2CCN(c3ncccn3)CC2)COc2ccccc2O1 (centres undefined)		195	132		
CN1CCN(C2=Nc3cc(Cl)ccc3Nc3ccccc32)CC1 [CLOZAPINE]				33.9	ED50 (Mus musculus [6]): 9.5 mg/kg
COc1cccc(N2CCC(CNCC3COc4ccccc4O3)CC2)c1 (centres undefined)					Reduction (Mus musculus [7]): 45%
c1ccc(N2CCC(CNCC3COc4ccccc4O3)CC2)nc1 (stereo in doubt; 12) [listing 1 of 2 here]					inhibition [3]: 98%; inhibition [4]: 98%
c1ccc2c(c1)OCC(CNCC1CCN(c3cccc4c3OCCO4)CC1)O2 (centres undefined)	32	18	38	> 200	
c1cnc(N2CCC(CNC[C@@H]3COc4ccccc4O3)CC2)nc1		25	117		Reduction (Mus musculus [8]): 77%
COc1ccccc1NCC1CCN(CC2COc3ccccc3O2)CC1 (centres undefined)	62	20	20		
Cc1cc2c(s1)Nc1ccccc1N=C2N1CCN(C)CC1 [OLANZAPINE]	4.87			6.07	
COc1ccc(N2CCC(CNCC3COc4ccccc4O3)CC2)cc1 (centres undefined)	11	15	44		
c1ccc2c(c1)OCC(CNCC1CCN(c3cccc4c3OCC4)CC1)O2 (centres undefined)	18	3	33	107	
COc1ccccc1N1CCC(CNC[C@H]2COc3ccccc3O2)CC1	7	8	23	50	
COc1ccccc1N1CCC(CNCC2COc3cccc(F)c3O2)CC1 (centres undefined)	4	16	12	23	
c1cnc(N2CCC(CNC[C@H]3COc4ccccc4O3)CC2)nc1	9	2.7	18	44	
c1cnc(NCC2CCN(CC3COc4ccccc4O3)CC2)nc1 (stereo in doubt; 9)		463	208		
CN(CC1CCN(c2ncccn2)CC1)CC1COc2ccccc2O1 (centres undefined)			348		inhibition [3]: 85%
COc1ccccc1N1CCC(CNCC2COc3cccc(O)c3O2)CC1 (centres undefined)	33		> 500		inhibition [3]: 94%
COc1cccc2c1OC(CNCC1CCN(c3ncccn3)CC1)CO2 (centres undefined)	2.4	0.6	2.3		
COc1cccc2c1OCC(CNCC1CCN(c3ncccn3)CC1)O2 (centres undefined)		128	234		
c1ccc(N2CCC(CNCC3COc4ccccc4O3)CC2)nc1 (stereo in doubt; 13) [listing 2 of 2 here]					Reduction (Mus musculus [8]): 55%
c1ccc(N2CCC(CNCC3COc4ccccc4O3)CC2)cc1 (centres undefined)	39	29	47		
c1ccc(N2CCC(CNCC3COc4ccccc4O3)CC2)nc1 (stereo in doubt; 12) [listing 2 of 2 here]	23				
CC1Oc2ccccc2OC1CNCC1CCN(c2ncccn2)CC1 (centres undefined)	134	> 500	> 500	775	
COc1ccccc1N1CCC(CNC[C@@H]2COc3ccccc3O2)CC1	38	37	74		
